Published values pooled from the literature.
Target: Serine/threonine-protein kinase 24 (STK24, Homo sapiens, UniProt Q9Y6E0)

| Structure (SMILES) | assay | system | setting | measurement | result |
| --- | --- | --- | --- | --- | --- |
| O=C1CCc2cc(Nc3cc(OC4CCOCC4)c([N+](=O)[O-])cc3Cl)ccc2N1 | cell-free assay, competition with immobilised ligand |  | 1 µM | remaining binding | 97% |
| CC(C)(C)c1nc(-c2cccc(NS(=O)(=O)c3c(F)cccc3F)c2F)c(-c2ccnc(N)n2)s1 | enzyme activity, inhibitor, radiometric |  | 1 µM | remaining activity | 14% |
| O=C(Nc1cnn(-c2csc(C(=O)NC3COC3)c2)c1)Nc1ccccc1Cl | enzyme activity, inhibitor |  | 5 µM | remaining activity | 113% |
| Cn1c2c(c3ccc(Cl)c(Cl)c31)C(C#N)C1(CCCC1)NC2=O (stereo not shown) | thermal stability, DSF |  | 10 µM | ΔTm | 0.8 °C |
| CC(C)(O)[C@H]1CC[C@H](Nc2ccc3ncc(-c4cccc(C(F)(F)F)c4)n3n2)CC1 | enzyme activity, inhibitor |  | 1 µM | remaining activity | 96.1% |
| COc1cc2ncnc(Nc3ccc(Oc4ccccc4)cc3C)c2cc1OC | enzyme activity, inhibitor |  | 1 µM | inhibition | 9% |
| C[C@H](NC(=O)c1cnc2n1[C@](C)(Cc1ccc(C#N)cc1)C(=O)N2c1cc(Cl)c(F)c(Cl)c1)C(=O)NC1(c2ccccn2)CC1 | cell-free assay, competition with immobilised ligand |  | 1 µM | remaining binding | 100% |
| N#CCCc1ccc2c(c1)-c1[nH]c3ccc([N+](=O)[O-])cc3c1CC(=O)N2 | cell-free assay |  | 0.5 µM | remaining signal | 57.7% |
| COc1cc(Cl)c(C(=O)N[C@@H](CN[C@H]2CC[C@@H](N)CC2)Cc2ccc(C#N)cc2)cc1-c1ccc(CN[C@H](C)c2ccc(C)cc2)o1 | enzyme activity, inhibitor |  | 1 µM | remaining activity | 96% |
| Oc1cccc(-c2nc(N3CCOCC3)c3oc4ncccc4c3n2)c1 | cell-free assay |  | 0.5 µM | remaining signal | 100% |
| CN1CC(Oc2cnc(C#N)cc2-c2ccn3nc(NC(=O)C4CC4)cc3c2)C1 | enzyme activity, inhibitor |  | 1 µM | inhibition | 6% |
| Cc1ccc(NC(=O)c2ccc(C)c(C(F)(F)F)c2)cc1C#Cc1nn(C2CCC(O)CC2)c2ncnc(N)c12 (stereo not shown) | cell-free assay |  | 10 µM | remaining signal | 114% |
| N#CC1(c2ccccn2)CCN(Cc2cc(C(=O)N3CCCC3)c(=O)n3ccccc23)CC1 | cell-free assay, competition with immobilised ligand |  | 1 µM | remaining binding | 87% |
| Cn1c2c(Cl)c(Cl)ccc2c2cc(N)[nH]c(=O)c21 | thermal stability, DSF |  | 10 µM | ΔTm | 0.6 °C |
| COc1ccc2c(O[C@@H]3C[C@H]4C(=O)N[C@]5(C(=O)O)CC5/C=C\CCCCC[C@H](NC(=O)OC5CCCC5)C(=O)N4C3)cc(-c3csc(NC(=O)C(C)C)n3)nc2c1C (stereo partly shown) | cell-free assay, competition with immobilised ligand |  | 1 µM | remaining binding | 100% |
| Cc1sc(C(=O)NC2COC2)cc1-n1cc(NC(=O)Nc2c(F)cccc2Cl)cn1 | enzyme activity, inhibitor |  | 10 µM | remaining activity | 67.3% |
| CNC(=O)c1cc(Oc2ccc(NC(=O)Nc3ccc(Cl)c(C(F)(F)F)c3)cc2)ccn1 | enzyme activity, inhibitor |  | 10 µM | inhibition | -46% |

| Structure (SMILES) | assay | system | setting | measurement | result |
| --- | --- | --- | --- | --- | --- |
| CCN1CCN(Cc2ccc(NC(=O)c3ccc(C)c(/C=C/c4cnc5[nH]ccc5c4OC)c3)cc2C(F)(F)F)CC1 | target engagement in cells, inhibitor, chemoproteomics | A-375 | 0.5 µM | inhibition | -36.9% |
| O=C(O)c1cc(-c2ccc(C3CCNCC3)cc2)c2ccc(-c3ccc(C(F)(F)F)cc3)cc2c1 | cell-free assay, competition with immobilised ligand |  | 1 µM | remaining binding | 100% |
| O=C1Nc2ccc(Cl)cc2C1=Cc1cc(Cl)c(O)c(Cl)c1 | cell-free assay |  | 0.5 µM | remaining signal | 104% |
| O=C(O)[C@@H]1[C@@H](Cn2nnc3ccccc3c2=O)CC[C@H]1C(=O)c1ccc(OCCC2CCOCC2)cc1 | cell-free assay, competition with immobilised ligand |  | 1 µM | remaining binding | 99% |
| COc1cc(Nc2c(C#N)cnc3cc(OCCCN4CCN(C)CC4)c(OC)cc23)c(Cl)cc1Cl | cell-free assay |  | 0.5 µM | remaining signal | 11% |
| Cc1ccc(Nc2nccc(N(C)c3ccc4c(C)n(C)nc4c3)n2)cc1S(N)(=O)=O | enzyme activity, inhibitor |  | 10 µM | inhibition | -24% |
| Cn1c2c(c3ccc(Cl)c(Cl)c31)C(C#N)C(C)(C)NC2=O (stereo not shown) | thermal stability, DSF |  | 10 µM | ΔTm | 0.6 °C |
| CC1=C(C#N)C(c2ccc3c(c2)c(NC(=O)c2ccccc2C)nn3C)C(C#N)=C(C)N1 | cell-free assay, competition with immobilised ligand |  | 1 µM | remaining binding | 100% |
| CCN1CCN(Cc2ccc(NC(=O)c3ccc(C)c(Oc4ccnc5[nH]ccc45)c3)cc2C(F)(F)F)CC1 | target engagement in cells, inhibitor, chemoproteomics | A-375 | 50 nM | inhibition | -10.7% |
| Cc1ccc(C(=O)Nc2ccc(CN3CCN(C)CC3)c(C(F)(F)F)c2)cc1C#Cc1cnc2cccnn12 | enzyme activity, inhibitor |  | 23.5 nM | remaining activity | 88% |
| CN1CCC2(CC1)NC(=O)c1c(c3ccc(Cl)c(Cl)c3n1C)C2C#N (racemic) | thermal stability, DSF |  | 10 µM | ΔTm | -0.6 °C |
| COc1cc(-c2cc(-c3ccc(N4CCNCC4)cc3)cnc2C)cc(OC)c1OC | enzyme activity, inhibitor |  | 1 µM | inhibition | 4% |
| Cc1cnc(NC2CCOCC2)nc1-n1cnc(C(=O)NC(CN)c2cc(F)cc(Cl)c2)c1 (stereo not shown) | enzyme activity, inhibitor, radiometric |  | 1 µM | remaining activity | 32% |
| O=C(Nc1ccc(Oc2ccc(F)cc2)cc1)N1CCc2ncccc2[C@H]1c1ccc(F)cc1 | cell-free assay, competition with immobilised ligand |  | 1 µM | remaining binding | 93% |
| Nc1ncnc2occ(-c3ccc(NC(=O)Nc4cc(C(F)(F)F)ccc4F)cc3)c12 | cell-free assay, inhibitor |  | 20 µM | remaining signal | 4% |
| Cn1cncc1C1=CN(c2ncnc3[nH]cnc23)CCS1 | enzyme activity, inhibitor, radiometric |  | 50 nM | inhibition | 13.2% |
| c1ccc(CNc2nc(N3CCOc4ccccc43)nc3c2CCCC3)cc1 | target engagement in cells, inhibitor, chemoproteomics |  | 20 mM | inhibition | -7% |
